Rad51 HR inh = blocks human Rad51 in homologous recombination; Q06609; hit rate 0.085% among 200,000; inhibition, % at 10 µM; hRad51 DNA strand exchange, fluorescence dequenching;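 active = inhibition above 40% at the single screening dose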;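 note: 0% = DMSO control wells and 100% = blanks with heterologous ssDNA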
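Test system: preformed human Rad51 ssDNA filaments; also added: Donor/quencher-labelled 47-bp dsDNA substrate; doses: 10 µM final, single point; times: 37 °C 15-min filament assembly, 30-min compound preincubation, 15-min exchange; detection: FRET fluorescence dequenching, excitation 485 nm, emission 520 nm; read-out basis: Fluorescence-based percent inhibition, control- and blank-normalised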
p97 ATPase inh = human p97 ATPase inhibition. AID 1481. hit rate 0.42% among 220,000. inhibition, % at 8 µM. recombinant p97 ATPase, Kinase-Glo ATP luminescence, 3 h; in the data active = inhibition above about 15%;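 note: 0% = DMSO vehicle and 100% = wells lacking enzyme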
ABCB6 inh MLPCN = human ABCB6 transporter inhibition | Q9NP58 | K562-ABCB6 porphyrin accumulation, flow cytometry, 1 h; stronger effect = lower value | fluorescence ratio to DMSO, % at 10 µM | hit rate 0.19% among 360,000 | AID 602162;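 active = fluorescence ratio to DMSO below 75%, the collection mean minus 3 SD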;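 note: signal is porphyrin accumulated inside mitochondria; 100% equals median channel fluorescence of DMSO control wells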
HSV augment = HSV replication enhancement; HSV replication augmentation in cells, fold increase; maximum fold increase; hit rate 0.005% among 220,000; AID 1956; in the data active = maximum fold increase above about 1.5; tested in PC3 cells
ABCB1 block = blocks JC-1 efflux by human ABCB1 transporter. P08183. CCRF-Adr cells, flow cytometry. inhibition, % at 6.6 µM. hit rate 0.067% among 190,000; in the data active = inhibition above about 40%;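 note: 0% = vehicle and 100% = reference inhibitor; higher value means more JC-1 retained so stronger ABCB1 efflux block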
ABCG2 inh = human ABCG2 inhibition, ABCB1 as counter-screen. inhibition, % at 6.6 µM. hit rate 0.1% among 190,000. Q9UNQ0. IgMXP3 cells, JC-1 efflux, flow cytometry;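 active = inhibition above 80%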;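 note: 0% = DMSO and 100% = nicardipine control wells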
Target sequence (Q9UNQ0 whole entry, looked up): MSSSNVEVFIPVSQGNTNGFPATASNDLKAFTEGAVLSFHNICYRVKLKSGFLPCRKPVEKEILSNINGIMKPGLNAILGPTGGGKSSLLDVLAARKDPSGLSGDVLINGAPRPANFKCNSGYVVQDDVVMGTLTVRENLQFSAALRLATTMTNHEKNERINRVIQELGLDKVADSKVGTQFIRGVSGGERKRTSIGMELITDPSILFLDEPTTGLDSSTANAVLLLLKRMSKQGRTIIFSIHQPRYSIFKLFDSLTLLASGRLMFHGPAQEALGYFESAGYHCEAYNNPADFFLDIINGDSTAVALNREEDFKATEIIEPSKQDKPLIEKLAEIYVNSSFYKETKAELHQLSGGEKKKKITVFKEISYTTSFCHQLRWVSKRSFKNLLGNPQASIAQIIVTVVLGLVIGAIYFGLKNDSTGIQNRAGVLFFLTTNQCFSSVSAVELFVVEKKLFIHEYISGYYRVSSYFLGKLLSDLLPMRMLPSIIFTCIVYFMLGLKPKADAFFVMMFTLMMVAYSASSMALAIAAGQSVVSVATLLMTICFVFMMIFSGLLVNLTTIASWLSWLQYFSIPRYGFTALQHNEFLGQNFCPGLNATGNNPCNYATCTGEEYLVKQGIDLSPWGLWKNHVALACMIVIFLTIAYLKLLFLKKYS
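Measure – % inhibition of efflux relative to nicardipine and DMSO · Test system – ABCG2 IgMXP3 and barcoded ABCB1 CCRF-Adr cell mix · Control set – nicardipine as high control, DMSO as low control · Compound – one concentration, 6.6 µM final · Signal – flow cytometry of retained JC-1 fluorescence · Timing – 10 min exposure at 25 °C with rotation, no wash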
p97 confirm = confirmation of human p97 ATPase inhibitors; inhibition, % at 8 µM; hit rate 44% among 760; recombinant p97 ATPase, Kinase-Glo ATP luminescence; AID 1517; shares compounds with p97 ATPase inh;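 active = percent inhibition of p97 ATPase above a set limit, the primary screen's mean plus 3 SD, cut at about 15% in these data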;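 note: 0% = DMSO wells and 100% = wells lacking p97 protein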
* marks the source's active call; other numbers are inactive results. In the library only some 0.55% were active in any assay of this set; here they are far more common.

C[C@@H]1CN([C@@H](C)CO)C(=O)CCCn2nncc2CO[C@H]1CN(C)C(=O)NC1CCCCC1 was read as ABCB6 inh MLPCN 107.
`COc1ccc2c(c1)Cc1sc(NC(=O)c3ccccc3)nc1-2` gave Rad51 HR inh 4, p97 ATPase inh 18*, ABCB6 inh MLPCN 91, HSV augment inactive, ABCB1 block 1, ABCG2 inh 3 and p97 confirm 2.
Cc1ccc(S(=O)(=O)CCC(=O)OCC(=O)c2c(C)[nH]c3ccccc23)cc1 was read as Rad51 HR inh -2, p97 ATPase inh 20*, ABCB6 inh MLPCN 99, HSV augment inactive, ABCB1 block 0, ABCG2 inh 15 and p97 confirm 14.
Screening Cc1cnc(CNC(=O)c2csc([C@@H]3O[C@H](CO)[C@H](O)[C@H](O)[C@H]3O)n2)cn1 returned ABCB6 inh MLPCN 102.
For Nc1ccc(N2CCOCC2)c2nonc12 the results were Rad51 HR inh -13, p97 ATPase inh 47*, ABCB6 inh MLPCN 100, HSV augment inactive, ABCB1 block 1, ABCG2 inh 6 and p97 confirm 2.
`Cc1[nH][nH]c(=O)c1C(c1ccc(-c2ccccc2C(=O)O)o1)c1c(C)[nH][nH]c1=O` gave Rad51 HR inh 6, p97 ATPase inh 22*, ABCB6 inh MLPCN 94, HSV augment inactive, ABCB1 block -1, ABCG2 inh -7 and p97 confirm 24*.
`OC(c1cc(F)cc(Cl)c1)c1ncc(-c2ccccc2Cl)[nH]1` (centres undefined) gave ABCB6 inh MLPCN 99.
Screening Cc1ccc(-c2nnn3c2nc(Cl)c2ccccc23)cc1 returned Rad51 HR inh 1, p97 ATPase inh 17*, ABCB6 inh MLPCN 98, HSV augment inactive, ABCB1 block -1, ABCG2 inh 5 and p97 confirm 8.
`Cc1c(C(=O)NCc2ccc(F)cc2)c(-c2ccccc2)nn1-c1ccccc1` gave Rad51 HR inh 5, p97 ATPase inh -2, ABCB6 inh MLPCN 101, HSV augment inactive, ABCB1 block 2 and ABCG2 inh 5.
`CC(C)(CC(=O)O)Cc1nc(-c2ccc(Cl)cc2)no1` gave Rad51 HR inh 0, p97 ATPase inh 19*, ABCB6 inh MLPCN 102, HSV augment inactive, ABCB1 block 1, ABCG2 inh 3 and p97 confirm 3.
For O=c1c2ccccc2nc2c3ccccc3c(Cl)nn12 the results were Rad51 HR inh 9, p97 ATPase inh 21*, HSV augment inactive, ABCB1 block -2, ABCG2 inh -3 and p97 confirm 25*.
Screening Cn1cc(C(=O)c2ccc(Cl)cc2Cl)cc1C(=O)N/N=C(\N)COc1ccc(Cl)cc1 returned Rad51 HR inh 4, p97 ATPase inh 18*, ABCB6 inh MLPCN 91, HSV augment inactive and p97 confirm 20*.
Cc1c(Br)cccc1NC(=O)C1(C)CCN1Cc1ccccc1OC(F)F (centres undefined) was read as ABCB6 inh MLPCN 96.
For Cc1nn(Cc2ccccc2)c(C)c1C(=O)N1CCN(CC(=O)Nc2ccc(F)cc2)CC1 the results were ABCB6 inh MLPCN 100.
`CC1CCN(S(=O)(=O)c2ccc(NC(=O)c3ccncc3)cc2)CC1` gave ABCB6 inh MLPCN 93.
COc1ccccc1Nc1ncnc2c1cnn2-c1cccc(C)c1 was read as Rad51 HR inh -1, p97 ATPase inh -9, ABCB6 inh MLPCN 102, HSV augment inactive, ABCB1 block 0 and ABCG2 inh 17.
Screening CCOC(=O)C1CCCN(S(=O)(=O)c2cn(C)c(=O)n(C)c2=O)C1 (centres undefined) returned Rad51 HR inh -8, p97 ATPase inh 17*, ABCB6 inh MLPCN 101, HSV augment inactive, ABCB1 block -3, ABCG2 inh -3 and p97 confirm 3.
For CN(C)c1ncnc2c1ncn2[C@H]1CN(C2CCCC2)C[C@@H](CO)O1 the results were ABCB6 inh MLPCN 96.
For CN(Cc1ccc(Cl)cc1)C(=O)c1[nH]c(C(F)(F)F)nc1-c1ccccc1 the results were ABCB6 inh MLPCN 98.
CCCCOc1ccccc1NC(=O)c1scc2c1OCCO2 was read as Rad51 HR inh 6, p97 ATPase inh 16*, ABCB6 inh MLPCN 104, HSV augment inactive, ABCB1 block 2, ABCG2 inh 6 and p97 confirm 20*.
Screening CCOc1ccc(OCc2ccc(C(=O)NC(C)C)o2)cc1 returned ABCB6 inh MLPCN 102.
`COc1ccc(CCn2c3c(c(=O)[nH]c2=O)C(NC(=O)c2cccs2)(C(F)(F)F)C(=O)N3)cc1OC` (centres undefined) gave Rad51 HR inh -6, p97 ATPase inh 27*, ABCB6 inh MLPCN 93, HSV augment inactive, ABCB1 block 0, ABCG2 inh 0 and p97 confirm 8.
For COc1ccc(NC(=O)c2cc(SC)ccc2Cl)cc1 the results were Rad51 HR inh -3, p97 ATPase inh 16*, ABCB6 inh MLPCN 104, HSV augment inactive, ABCB1 block 16, ABCG2 inh 37 and p97 confirm 4.
Screening CC(C)NC(=O)c1cc2c(=O)n3ccccc3nc2s1 returned ABCB6 inh MLPCN 79.
Screening CCCc1nc2c3ccccc3ccn2c1Cc1ccc(OC)cc1C returned ABCB6 inh MLPCN 157.
For Cc1ccc(C)c(SCC(=O)OC/C(O)=C(\C#N)c2nc3ccccc3[nH]2)c1 the results were Rad51 HR inh -35, p97 ATPase inh 18*, ABCB6 inh MLPCN 115, HSV augment inactive, ABCB1 block 0, ABCG2 inh -1 and p97 confirm 40*.
Screening CCCCn1c(NS(=O)(=O)c2ccccc2)c(S(=O)(=O)c2ccc(C)cc2)c2nc3ccccc3nc21 returned Rad51 HR inh -2, p97 ATPase inh 25*, ABCB6 inh MLPCN 116, HSV augment inactive, ABCB1 block 0, ABCG2 inh -4 and p97 confirm 29*.
